The test system of series [1] is THP-1. The series is described as follows: Inhibition of LPS-stimulated TNFalpha production in human THP1 cells. The format is functional, cell-based.
Series [2] in a line: Metabolism measured as percent loss of compound in Sprague-Dawley rat hepatocytes after 4 hrs. The series is classed as ADME, cell-based, Hepatocyte. Particulars: read-out: Activity. A digest of the protocol: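 Compound incubated with plated Sprague–Dawley rat hepatocytes for 4 h. Metabolism expressed as percent loss of parent compound.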
Series [3] can be described thus: Bioavailability in Sprague-Dawley rat. The series is classed as ADME, organism-based. Particulars: in vivo.
Series [4] is described as follows: Solubility in Sprague-Dawley rat. The series is classed as ADME, organism-based.
The nature of series [5]: Half life in Sprague-Dawley rat. The series is classed as ADME, organism-based. The note with it: in vivo.
In the next series the test system is Rattus norvegicus. Nature of the series: Reduction in severity of cartilage damage in Sprague-Dawley rat at 25 mg/kg. The series is classed as functional. Set-up: scale not given: the % may be the effect or the level left. The essentials:
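Osteoarthritis was induced in male Sprague–Dawley rats (200–225 g) under anesthesia by injecting 20 µL of 10 mg/mL monosodium iodoacetate into the patellar ligament region of the left knee, flexed 90°. Groups of 15 were dosed BID (about every 12 h) for 7 days with 25 mg/kg compound or vehicle (2.5 mL/kg). On day 22 the left joint was fixed in 10% formalin for 24–48 h and the tibial cartilage surface imaged. Damage severity was compared with vehicle (P < 0.05).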

Series [6] is described as follows: Bioavailability in po dosed Sprague-Dawley rat. The series is classed as ADME, organism-based. The note with it: in vivo.
For series [7], the system named is THP-1. Nature of the series: Inhibition of LPS-stimulated TNFalpha production in human THP1 cells at 10 uM. The series is classed as functional.

The structures appear in SMILES notation. Values after ≈ are worked out from the molar mass of the structure shown.

Regarding `O=C(NCc1ccccc1Cl)N(c1ccc(F)cc1)c1ccnc(NC2CCOCC2)n1`, the midpoint of inhibition in the series on THP-1 [1], the IC50, lay at 16 nM. Same read-out and setting: for `COC[C@H](C)Nc1nccc(N(C(=O)NCc2ccc(Cl)c(Cl)c2)c2ccc(OC)cc2)n1` the value was 2070 nM. Take `COc1ccc(N(C(=O)NCc2ccccc2Cl)c2ccnc(N[C@@H](C)C(C)(C)O)n2)cc1`: in series [2], the metabolised at 4 h was 32%. The bioavailability – broadly, dose-corrected exposure relative to a reference, in per cent – in series [3] worked out at 1.9%. The solubility (commonly the dissolved amount per volume that the medium holds) in series [4] is below 10 µg/mL. The half-life (as a rule, how long it takes for the measured level to halve) in series [5] was 1.9 h. For the same molecule, half-maximal inhibition in the series on THP-1 [1] (IC50) was put at 9 nM.

For `CCNC(=O)N(c1ccc(OC)cc1)c1ccnc(NC(C)C)n1`, half-maximal inhibition with THP-1 [1] (IC50) was put at 80 nM. On the same count and under the same terms, under `CCNC(=O)N(c1ccc(OCC)cc1)c1ccnc(N[C@@H](C)COC)n1` stands 276 nM. On the same count and under the same terms, under `CC(C)Nc1nccc(N(C(=O)NCC2CCN(C(=O)OC(C)(C)C)CC2)c2ccc(F)cc2)n1` stands 1160 nM. The same measure, in the same setting: for `COC[C@H](C)Nc1nccc(N(C(=O)NCc2ccccc2Cl)c2ccc(F)cc2)n1` the value was 236 nM; for `CC(C)Nc1nccc(N(C(=O)NCCN2CCN(C(=O)OC(C)(C)C)CC2)c2ccc(F)cc2)n1`, 277 nM; for `COC[C@H](C)Nc1nccc(N(C(=O)NC2CCCCC2)c2ccc(OC)cc2)n1`, 467 nM. With `CC(C)Nc1nccc(N(C(=O)NCc2ccccn2)c2ccc(F)cc2)n1`, the half-maximal inhibitory concentration (IC50) (commonly the point on the concentration scale where inhibition reaches its midpoint) in the series on THP-1 [1] was 30 nM. Still for that read-out and setting: under `COC[C@H](C)Nc1nccc(N(C(=O)NCc2ccccc2Cl)c2ccc(OC)cc2)n1` stands 148 nM; under `COC[C@H](C)Nc1nccc(N(C(=O)NCc2ccc(Cl)cc2Cl)c2ccc(OC)cc2)n1`, 611 nM.

Consider `CCOc1ccc(N(C(=O)NCc2ccccc2Cl)c2ccnc(N[C@@H](C)COC)n2)cc1`, for which 56 nM corresponded to half-maximal inhibition in the series with THP-1 [1] (IC50).

Molecule `COc1ccc(N(C(=O)NCc2ccccc2Cl)c2ccnc(NC(C)C)n2)cc1` showed an IC50 in the series on THP-1 [1] of 16 nM. On the same count and under the same terms, for `CCNC(=O)N(c1ccc(OC)cc1)c1ccnc(N[C@@H](C)COC)n1` the value was 819 nM. Same read-out and setting: for `CC(C)NC(=O)N(c1ccc(F)cc1)c1ccnc(NC(C)C)n1` the value was 74 nM. For `CCNC(=O)N(c1ccc(OC)cc1)c1ccnc(N[C@@H](C)C(C)(C)O)n1`, the metabolised at 4 h in series [2] stood at 32%. The molecule also came in with an Activity in the series on Rattus norvegicus of 24%. Further, the concentration in solution in series [4] (solubility) came to 240 µg/mL (≈ 643 µM). In series [6], this molecule came in with a bioavailability of 15%. Moreover, in the series with THP-1 [1], the IC50 is 28 nM. For `CCNC(=O)N(c1ccc(F)cc1)c1ccnc(NC2CCOCC2)n1`, the metabolised at 4 h in series [2] amounted to 16%. The same molecule registered an Activity with Rattus norvegicus of 16%. Also, in series [3], the bioavailability came to 13.2%. This molecule also returned a solubility in series [4] of 25 µg/mL (≈ 69.6 µM). The molecule further showed a half-life in series [5] of 0.46 h. Also, the concentration for half-maximal inhibition (IC50) in the series with THP-1 [1] was determined as 86 nM. Consider `CC(C)Nc1nccc(N(C(=O)NCc2ccncc2)c2ccc(F)cc2)n1`, for which 4 nM corresponded to half-maximal inhibition in the series with THP-1 [1] (IC50). For the molecule `CN(C)c1nccc(N(C(=O)NCc2ccccc2Cl)c2ccc(F)cc2)n1`, the inhibition (usually how much of the control response was suppressed) at 10 µM in the series on THP-1 [7] is 35%. The same measure, in the same setting: for `O=C(NCc1ccccc1Cl)N(c1ccc(F)cc1)c1ccnc(Nc2c(F)cccc2F)n1` the value was 25%. As to `CCCCNC(=O)N(c1ccc(OC)cc1)c1ccnc(N[C@@H](C)COC)n1`, the midpoint of inhibition with THP-1 [1], the IC50, lay at 324 nM.

`COc1ccc(N(C(=O)NCc2ccccc2C)c2ccnc(N[C@@H](C)C(C)(C)O)n2)cc1` came in with an IC50 in the series on THP-1 [1] of 37 nM. On the same count and under the same terms, for `COc1ccc(N(C(=O)NCc2ccccc2OC)c2ccnc(N[C@@H](C)C(C)(C)O)n2)cc1` the value was 15 nM. Molecule `CNc1nccc(N(C(=O)NCc2ccccc2Cl)c2ccc(OC)cc2)n1` yielded an inhibition at 10 µM with THP-1 [7] of 3%.

Consider `C[C@H](Nc1nccc(N(C(=O)NCc2ccccc2Cl)c2ccc(F)cc2)n1)C(C)(C)O`, for which the half-maximal inhibitory concentration (IC50) with THP-1 [1] is 14 nM. Still for that read-out and setting: under `CC(C)Nc1nccc(N(C(=O)NCC2CCNCC2)c2ccc(F)cc2)n1` stands 16 nM; under `CC(C)Nc1nccc(N(C(=O)NCCN2CCNCC2)c2ccc(F)cc2)n1`, 119 nM.

Values taken from ChEMBL document CHEMBL1138890, “Development of N-2,4-pyrimidine-N-phenyl-N'-alkyl ureas as orally active inhibitors of tumor necrosis factor alpha (TNF-alpha) synthesis. Part 2” (Bioorg Med Chem Lett, 2006).
